ChEMBL document CHEMBL5661979, “Pharmacological inhibition of BMK1 suppresses tumor growth through promyelocytic leukemia protein” (Cancer Cell, 2010)
Calls of active or inactive are those of the source. The rule behind the calls is not given here.

Experiments:
[1] = target: Interferon-induced, double-stranded RNA-activated protein kinase (Homo sapiens, UniProt P19525); assay: Inhibition of PKR in human HeLa cells lysate at 2 uM pre incubated for 15 mins followed by ATP acyl phosphate probe addition and measured after 10 mins by LC-MS/MS analysis relative to control; format: subcellular; details: time 25.0 min
Interferon-induced, double-stranded RNA-activated protein kinase, sequence (P19525 whole entry): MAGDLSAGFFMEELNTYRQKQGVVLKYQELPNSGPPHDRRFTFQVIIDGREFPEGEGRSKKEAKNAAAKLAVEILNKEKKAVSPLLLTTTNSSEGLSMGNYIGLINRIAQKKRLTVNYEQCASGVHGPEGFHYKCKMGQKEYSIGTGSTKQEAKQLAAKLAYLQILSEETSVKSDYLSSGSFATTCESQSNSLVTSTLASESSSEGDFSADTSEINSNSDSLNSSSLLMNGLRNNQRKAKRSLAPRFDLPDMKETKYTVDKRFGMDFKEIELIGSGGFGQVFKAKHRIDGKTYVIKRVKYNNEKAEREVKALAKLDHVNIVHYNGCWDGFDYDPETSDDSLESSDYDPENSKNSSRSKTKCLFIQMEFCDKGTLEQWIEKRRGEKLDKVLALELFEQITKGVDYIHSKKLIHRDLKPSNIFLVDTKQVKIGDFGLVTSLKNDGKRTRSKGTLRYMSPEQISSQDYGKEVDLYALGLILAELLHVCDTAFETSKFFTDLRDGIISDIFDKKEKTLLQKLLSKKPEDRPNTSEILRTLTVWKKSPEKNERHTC

[2] = target: Tyrosine-protein kinase Fer (Homo sapiens, UniProt P16591); assay: Inhibition of FER in human HeLa cells lysate at 50 uM pre incubated for 15 mins followed by ATP acyl phosphate probe addition and measured after 10 mins by LC-MS/MS analysis relative to control; format: subcellular; details: time 25.0 min
Tyrosine-protein kinase Fer, sequence (P16591 whole entry, looked up): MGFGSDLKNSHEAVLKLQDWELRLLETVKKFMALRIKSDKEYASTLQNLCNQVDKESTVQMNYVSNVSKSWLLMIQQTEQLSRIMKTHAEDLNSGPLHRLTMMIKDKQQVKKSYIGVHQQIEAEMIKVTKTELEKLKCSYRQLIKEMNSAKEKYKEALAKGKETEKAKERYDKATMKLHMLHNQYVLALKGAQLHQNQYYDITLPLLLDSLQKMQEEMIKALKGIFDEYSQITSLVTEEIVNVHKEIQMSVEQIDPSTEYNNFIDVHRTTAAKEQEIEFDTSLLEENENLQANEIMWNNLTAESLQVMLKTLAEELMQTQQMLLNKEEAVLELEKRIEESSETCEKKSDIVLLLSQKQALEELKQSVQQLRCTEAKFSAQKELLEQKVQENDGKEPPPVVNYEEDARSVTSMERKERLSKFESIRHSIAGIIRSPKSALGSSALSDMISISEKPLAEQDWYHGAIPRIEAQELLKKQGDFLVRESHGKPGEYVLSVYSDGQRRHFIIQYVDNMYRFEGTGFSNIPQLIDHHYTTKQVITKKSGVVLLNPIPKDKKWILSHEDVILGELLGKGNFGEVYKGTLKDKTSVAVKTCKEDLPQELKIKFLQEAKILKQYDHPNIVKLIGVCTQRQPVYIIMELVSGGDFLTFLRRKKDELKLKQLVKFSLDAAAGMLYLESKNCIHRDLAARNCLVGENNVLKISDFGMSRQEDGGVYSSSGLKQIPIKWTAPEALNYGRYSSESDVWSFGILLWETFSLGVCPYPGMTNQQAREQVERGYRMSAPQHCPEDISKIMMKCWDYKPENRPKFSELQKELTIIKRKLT

[3] = Inhibition of CDK5/PRKX/PRKY in human HeLa cells lysate at 10 uM pre incubated for 15 mins followed by ADP acyl phosphate probe addition and measured after 10 mins by LC-MS/MS analysis relative to control; details: 25 min, condition cancer
How it was run: (§1)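 KiNativ profiling in HeLa lysate (5 mg/mL total protein). Lysate incubated 15 min with inhibitor at 50, 10, 2, 0.8 or 0 μM. ATP or ADP acylphosphate probe then added (5 μM final) and reacted 10 min. Reaction stopped with urea and analysed by targeted MS, using up to four fragment ions per kinase peptide-probe conjugate. % inhibition taken against untreated lysate. Run in duplicate.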

[4] = target: T1, STE20-related kinase adapter protein beta (Homo sapiens) (UniProt Q9C0K7); assay: Inhibition of ALS2CR2 in human HeLa cells lysate at 10 uM pre incubated for 15 mins followed by ADP acyl phosphate probe addition and measured after 10 mins by LC-MS/MS analysis relative to control; format: subcellular; details: time 25.0 min
T1 sequence (whole entry): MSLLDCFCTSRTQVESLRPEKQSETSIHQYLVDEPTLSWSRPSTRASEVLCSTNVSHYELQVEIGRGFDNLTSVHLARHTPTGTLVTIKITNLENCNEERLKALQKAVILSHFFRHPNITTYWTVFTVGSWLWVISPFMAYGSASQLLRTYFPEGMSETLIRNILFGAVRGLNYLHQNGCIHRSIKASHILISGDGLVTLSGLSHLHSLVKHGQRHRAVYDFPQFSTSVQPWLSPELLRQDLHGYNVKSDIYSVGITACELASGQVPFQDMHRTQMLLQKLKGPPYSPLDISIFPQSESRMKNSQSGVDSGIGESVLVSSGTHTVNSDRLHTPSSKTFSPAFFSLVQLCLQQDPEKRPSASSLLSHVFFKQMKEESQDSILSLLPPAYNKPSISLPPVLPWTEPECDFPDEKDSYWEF
How it was run: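 HeLa cell lysates (5 mg/mL total protein) were preincubated with inhibitor at 0, 0.8, 2, 10 or 50 μM for 15 min. ATP or ADP acylphosphate probe was then added (5 μM final) for 10 min, and reactions were stopped with urea. Up to four fragment ions per kinase probe-peptide were quantified by targeted MS. % inhibition was taken relative to untreated lysate. Run in duplicate.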

[5] = target: T2, Serine/threonine-protein kinase Sgk3 (Homo sapiens) (UniProt Q96BR1); assay: Inhibition of SGK3 in human HeLa cells lysate at 50 uM pre incubated for 15 mins followed by ATP acyl phosphate probe addition and measured after 10 mins by LC-MS/MS analysis relative to control; format: subcellular; details: time 25.0 min
T2 sequence (whole entry): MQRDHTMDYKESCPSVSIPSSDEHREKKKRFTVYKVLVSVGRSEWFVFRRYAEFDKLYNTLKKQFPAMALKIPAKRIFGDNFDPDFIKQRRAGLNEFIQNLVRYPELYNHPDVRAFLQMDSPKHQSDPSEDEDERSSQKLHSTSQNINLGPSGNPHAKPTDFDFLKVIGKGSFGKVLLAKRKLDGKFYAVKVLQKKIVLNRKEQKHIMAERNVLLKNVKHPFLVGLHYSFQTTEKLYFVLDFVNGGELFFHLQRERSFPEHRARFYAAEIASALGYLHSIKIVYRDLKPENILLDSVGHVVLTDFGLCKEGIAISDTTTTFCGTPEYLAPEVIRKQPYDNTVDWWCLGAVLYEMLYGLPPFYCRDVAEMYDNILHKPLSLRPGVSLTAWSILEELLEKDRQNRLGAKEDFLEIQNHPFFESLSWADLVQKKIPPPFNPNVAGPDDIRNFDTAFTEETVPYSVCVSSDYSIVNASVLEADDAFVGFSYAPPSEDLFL

[6] = target: Ribosomal protein S6 kinase alpha-5 (Homo sapiens, UniProt O75582); assay: Inhibition of MSK1 domain 1 K1 site in human HeLa cells lysate pre incubated for 15 mins followed by ADP acyl phosphate probe addition and measured after 10 mins by LC-MS/MS analysis; format: subcellular
Ribosomal protein S6 kinase alpha-5, sequence (O75582 whole entry, the tested form may be a part): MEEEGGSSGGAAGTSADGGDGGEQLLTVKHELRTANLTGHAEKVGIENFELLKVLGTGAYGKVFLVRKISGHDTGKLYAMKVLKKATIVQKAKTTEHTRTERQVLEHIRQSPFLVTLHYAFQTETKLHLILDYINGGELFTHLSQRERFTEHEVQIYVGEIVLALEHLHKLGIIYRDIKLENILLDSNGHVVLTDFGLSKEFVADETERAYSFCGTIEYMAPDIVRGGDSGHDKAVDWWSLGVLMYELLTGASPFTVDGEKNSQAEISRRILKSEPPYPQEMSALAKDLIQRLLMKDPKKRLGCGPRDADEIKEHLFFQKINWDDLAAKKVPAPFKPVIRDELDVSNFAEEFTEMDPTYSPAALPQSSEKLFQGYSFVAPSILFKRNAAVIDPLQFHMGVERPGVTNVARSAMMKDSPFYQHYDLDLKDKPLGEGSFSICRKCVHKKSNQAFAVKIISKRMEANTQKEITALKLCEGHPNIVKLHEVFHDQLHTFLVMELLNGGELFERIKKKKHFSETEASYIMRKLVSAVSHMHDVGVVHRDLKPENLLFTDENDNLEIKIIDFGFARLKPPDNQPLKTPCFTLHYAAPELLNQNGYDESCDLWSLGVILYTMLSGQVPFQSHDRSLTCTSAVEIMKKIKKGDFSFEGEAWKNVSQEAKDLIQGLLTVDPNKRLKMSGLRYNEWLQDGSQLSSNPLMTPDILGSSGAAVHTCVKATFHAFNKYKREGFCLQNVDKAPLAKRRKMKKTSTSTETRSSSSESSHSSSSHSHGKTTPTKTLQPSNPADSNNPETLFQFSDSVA

[7] = target: Cyclin-dependent kinase 2 (Homo sapiens, UniProt P24941); assay: Inhibition of CDK2 K2 site in human HeLa cells lysate pre incubated for 15 mins followed by ADP acyl phosphate probe addition and measured after 10 mins by LC-MS/MS analysis; format: subcellular; how it was run: as §1
[8] = Inhibition of SRC/FYN/YES in human HeLa cells lysate at 2 uM pre incubated for 15 mins followed by ATP acyl phosphate probe addition and measured after 10 mins by LC-MS/MS analysis relative to control; details: 25 min, condition cancer
[9] = Inhibition of MAP3K5/MAP3K6/MAP3K15 in human HeLa cells lysate at 2 uM pre incubated for 15 mins followed by ATP acyl phosphate probe addition and measured after 10 mins by LC-MS/MS analysis relative to control; details: 25 min, condition cancer
[10] = Inhibition of HGK/MINK/TNIK in human HeLa cells lysate at 50 uM pre incubated for 15 mins followed by ADP acyl phosphate probe addition and measured after 10 mins by LC-MS/MS analysis relative to control; details: 25 min, condition cancer
[11] = target: Serine/threonine-protein kinase Aurora (Homo sapiens, UniProt Q96GD4+Q9UQB9+O14965); assay: Inhibition of AURA/AURB/AURC in human HeLa cells lysate pre incubated for 15 mins followed by ATP acyl phosphate probe addition and measured after 10 mins by LC-MS/MS analysis; format: subcellular
How it was run: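 KiNativ-type profiling in HeLa lysate (5 mg/mL total protein). Lysate preincubated 15 min with inhibitor at 50, 10, 2, 0.8 or 0 μM, then ATP or ADP acylphosphate probe added (5 μM final) for 10 min. Reaction stopped with urea and analysed by targeted MS, using up to four fragment ions per kinase peptide-probe conjugate. % inhibition calculated against untreated lysate. Duplicate reactions.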

Lewis lung carcinoma = assay: Antitumor activity against mouse LL2 cells allografted in C57Bl/6 mouse assessed as reduction tumor growth at 50 mg/kg, ip administered on day 10 post implantation measured after 17 days; format: functional, organism-based; details: time 7.0 day
How it was run: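 LL/2 cells (1×10^6, in DMEM) were injected s.c. into the right flank of 6-week-old C57Bl/6 mice on day 0. Dosing was 50 mg/kg i.p. twice daily, starting on day 1, 7 or 10 and continuing to day 17; controls received carrier. 6 mice per treated group. Tumors were measured every 2–3 days.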

[12] = target: Tyrosine-protein kinase Lyn (Homo sapiens, UniProt P07948); assay: Inhibition of LYN in human HeLa cells lysate pre incubated for 15 mins followed by ATP acyl phosphate probe addition and measured after 10 mins by LC-MS/MS analysis; format: subcellular
Tyrosine-protein kinase Lyn, sequence (P07948 whole entry): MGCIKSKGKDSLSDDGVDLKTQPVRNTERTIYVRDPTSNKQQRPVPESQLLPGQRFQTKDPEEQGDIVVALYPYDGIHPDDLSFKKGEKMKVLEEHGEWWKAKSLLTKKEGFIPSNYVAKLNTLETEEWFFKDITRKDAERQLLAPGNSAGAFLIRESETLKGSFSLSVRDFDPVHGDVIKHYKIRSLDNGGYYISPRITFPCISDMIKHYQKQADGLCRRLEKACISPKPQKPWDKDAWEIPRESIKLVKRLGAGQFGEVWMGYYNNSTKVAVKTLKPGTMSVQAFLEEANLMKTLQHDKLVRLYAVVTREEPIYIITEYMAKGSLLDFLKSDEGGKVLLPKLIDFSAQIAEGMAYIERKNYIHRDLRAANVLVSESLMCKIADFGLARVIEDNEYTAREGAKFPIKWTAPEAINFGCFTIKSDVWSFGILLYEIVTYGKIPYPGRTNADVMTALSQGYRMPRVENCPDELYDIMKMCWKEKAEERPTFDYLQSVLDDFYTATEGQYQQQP

[13] = Inhibition of MST4/YSK1 in human HeLa cells lysate at 2 uM pre incubated for 15 mins followed by ADP acyl phosphate probe addition and measured after 10 mins by LC-MS/MS analysis relative to control; details: 25 min, condition cancer

## CCOc1cc(N2CCC(O)CC2)ccc1Nc1ncc2c(n1)N(C)c1ccccc1C(=O)N2C
[1]
  inhibition: -2.6%
[2]
  inhibition: 14.8%
[3]
  inhibition at 10 µM: -0.1%
[4]
  inhibition: -9.5%
[5]
  inhibition: -0.9%
[6]
  IC50: > 50 µM
[7]
  IC50: > 50 µM
[8]
  inhibition at 2 µM: -29.7%
[9]
  inhibition at 2 µM: 2%
[10]
  inhibition at 50 µM: -31.5%
[11]
  IC50: > 50 µM
Lewis lung carcinoma
  Activity: Active
[12]
  IC50: > 50 µM
[13]
  inhibition at 2 µM: 11.3%
